Source: paper PMC3079392 (The Biochemical journal, 2008)
“Also recorded” adds a separate entry of the source. Where two headings read alike, the source gives them in different places.

Legend:
110δ = settings: cited from earlier work
[1] = test system: PKB/Akt (S473) and S6 (S235,236) phosphorylation; assay: Western blot of PI3K signaling; type: cell-based; settings: for Temporal inhibition of PKB/Akt and S6 phosphorylation: 1 μM, 1, 6 and 24 h
[2] = cited from earlier work
breast cancer cell lines [3] = assay: Flow cytometry DNA content with nocodazole protocol; type: cell-based
[4] = test system: phospho-PKB/Akt (Ser-473); assay: Western blot of phospho-PKB/Akt; type: cell-based; settings: 1 h; for Inhibition of PKB/Akt phosphorylation: MDA-MB-468 and BT549 cells (PTEN mutant), 0.5, 1 and 10 μM; for Increase in PKB phosphorylation induced by siRNA to PTEN: MDA-MB-231 cells with PTEN siRNA, 1 μM
phospho-S6 = assay: Phospho-S6 immunofluorescence, Cellomics arrayscan; type: cell-based; settings: 1 μM; for Inhibition of S6 phosphorylation by immunofluorescence: 1 h; for S6 phosphorylation following treatment: Hs578t cells, up to 24 h
Procedure, shortened: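 Cells in 96-well plates; SKBr3 treated 18 h after plating with 1 μM test compound for 1 or 24 h, Hs578t for 24 h. Fixed in 4% paraformaldehyde 15 min, permeabilized in 0.2% Triton X-100 5 min, then blocked in 1% BSA 20 min. Anti-phospho-S6 1 h, fluorescent secondary 1 h, Hoechst. Cytoplasmic intensity (Hoechst-defined nuclear ring) measured on Cellomics ArrayScan, averaged over 200 cells; secondary-only control.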

breast cancer cell lines [5] = assay: Cell number by counting Hoechst-stained nuclei; type: cell-based
Procedure, shortened: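 Cells plated in 96-well dishes; test compound added the next day, with medium and fresh compound replaced every 24 h, for 48 h (or 1 μM for 24, 48 and 72 h). Cells then fixed and permeabilized, and nuclei stained with Hoechst. Nuclei counted on a Cellomics ArrayScan reader.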

breast cancer cell lines [6] = assay: Flow cytometry DNA content; type: cell-based; settings: for Effects on DNA content: MCF10A, BT474, MDA-MB-231 and MDA-MB-468 cells; for Sub-G1 population (less than 2n DNA content): SKBR3 cells, 24 h
Procedure, shortened: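 Cells in 6-well plates (80% confluence) treated with test compound: SKBr3 at several concentrations for 24 h; others at 1 μM for 24, 48 or 72 h with fresh compound every 24 h. Adherent plus floating cells pooled and fixed in 70% ethanol. Stained with propidium iodide 10 μg/ml plus RNase A 0.1 mg/ml; 10,000 cells analysed by flow cytometry. Sub-G1 scored as <2n DNA content.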

phospho-S6 (Ser-235,236) = assay: Western blot of phospho-S6; type: cell-based; settings: 1 h
Procedure, shortened: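 Cells in 6-well plates (80% confluence) exposed to test compound at 0.5, 1 or 10 μM for 1 h, then scraped into NP40 lysis buffer with phosphatase and protease inhibitors. Detected by HRP secondary and ECL; bands quantified densitometrically.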

p110α/p85α = settings: read-out: In-vitro IC50 p110α/p85α; cited from earlier work
p110δ/p85α = settings: read-out: In-vitro IC50 p110δ/p85α; cited from earlier work
[7] = MCF10A, BT474, SKBR3, BT20, T47D, MCF7 and HS578t, 0.5, 1 and 10 μM, 1 h
[8] = MDA-MB-468 cells, 0.5 and 1 μM, 48 h
[9] = five other cell lines, 0.5 and 1 μM, 48 h
[10] = MDA-MB-468 cells (PTEN mutant), 1 μM, nocodazole 70 ng/ml
[11] = MDA-MB-231 cells, 0.5, 1 and 10 μM
[12] = mutant Ras cell lines MDA-MB-231 and Hs578t, 1 μM PI3K inhibitor, 100 nM rapamycin, nocodazole protocol

Cc1ccccc1-n1c(Cn2cnc3c(N)ncnc32)nc2cccc(C)c2c1=O [IC87114]
Selectivity for 110δ vs. all other PI3K family members (110δ): > 100 fold

O=c1cc(N2CCOCC2)oc2c(-c3ccccc3)cccc12 [LY294002]
Inhibition of PI3K signaling ([1]; all cell lines examined): effective at inhibiting PI3K signaling in all cell lines examined | Toxicity when administered systemically in vivo ([2]; in vivo): toxic when administered systemically in vivo

N#CC(=C(/N)Sc1ccccc1N)/C(C#N)=C(/N)Sc1ccccc1N [U0126]
G1 arrest (breast cancer cell lines [3]; all cell lines examined, 10 μM U0126, nocodazole protocol): caused a G1 arrest in all cell lines examined

Cc1cc(C(C)Nc2ccccc2)c2oc(-c3ccncc3)cc(=O)c2c1 (stereo not shown) [TGX-286]
Inhibition of PKB/Akt phosphorylation [4]: able to inhibit the phosphorylation of PKB/Akt | Inhibition of PKB/Akt and S6 phosphorylation [1, 7]: ineffective | Inhibition of S6 phosphorylation by immunofluorescence (phospho-S6; SKBr3 cells): only a minimal inhibition | Effect on cell number (breast cancer cell lines [5]; BT549 cells): did not exhibit these responses to cell number | Effect on cell number (breast cancer cell lines [5]; [8]): dose-dependent reduction in cell number | Effect on cell number (breast cancer cell lines [5]; [9]): broadly unaffected | Effects on DNA content (breast cancer cell lines [6]; 1 μM, 24, 48 and 72 h): Neither PI-103, TGX-286 or PIK-108 showed strong effects | G1 arrest (breast cancer cell lines [3]; [10]): G1 arrest was uniquely observed

Cc1ccc(-c2c(C(=O)CF)n(CCCO)c3ncnc(N)c23)cc1 [fmk]
Effect on cell cycle arrest (breast cancer cell lines [3]; MDA-MB-231 cells (Fig. 5C)): not sufficient to cause any effect on cell cycle arrest

Oc1cccc(-c2nc(N3CCOCC3)c3oc4ncccc4c3n2)c1 [PI-103]
Increase in PKB phosphorylation induced by siRNA to PTEN [4]: abrogated | Inhibition of S6 phosphorylation (phospho-S6 (Ser-235,236); [11]): still sensitive | Inhibition of PKB/Akt and S6 phosphorylation [1]: equipotent; also recorded: more potent than PIK-75 | S6 phosphorylation following treatment (phospho-S6): remained inhibited | Inhibition of S6 phosphorylation by immunofluorescence (phospho-S6; SKBr3 cells): inhibit S6 phosphorylation | Effect on cell number (breast cancer cell lines [5]; BT549 and Hs578t cells, 1 μM): resistant to cell number decreases | Effects on DNA content (breast cancer cell lines [6]; 1 μM, 24, 48 and 72 h): Neither PI-103, TGX-286 or PIK-108 showed strong effects | Sub-G1 population (less than 2n DNA content) (breast cancer cell lines [6]): did not induce such an effect | G1 arrest (breast cancer cell lines [3]; BT474 and MCF10A cells, 1 μM, nocodazole 70 ng/ml): induced a G1 arrest | G1 arrest (breast cancer cell lines [3]; MDA-MB-231 and MDA-MB-468 cells, 1 μM, nocodazole 70 ng/ml): not in MDA-MB-231 cells or in MDA-MB-468 cells | G1 arrest (breast cancer cell lines [3]; [12]): marked insensitivity | IC50 (p110α/p85α): […] | IC50 (p110δ/p85α): […]

CO[C@H]1C[C@@H]2CC[C@@H](C)[C@@](O)(O2)C(=O)C(=O)N2CCCC[C@H]2C(=O)O[C@H]([C@H](C)C[C@@H]2CC[C@@H](O)[C@H](OC)C2)CC(=O)[C@H](C)/C=C(\C)[C@@H](O)[C@@H](OC)C(=O)[C@H](C)C[C@H](C)/C=C/C=C/C=C/1C [rapamycin]
Inhibition of S6 phosphorylation (phospho-S6 (Ser-235,236); WT Ras cell lines BT-474 and BT20): sufficient to fully inhibit S6 phosphorylation | Inhibition of S6 phosphorylation (phospho-S6 (Ser-235,236); mutant Ras MDA-MD-231 cell line): residual phosphorylation of S6 | G1 arrest (breast cancer cell lines [3]; all cells expressing WT Ras, 100 nM rapamycin, nocodazole protocol): caused a G1 arrest (to varying degrees) | G1 arrest (breast cancer cell lines [3]; [12]): ineffective at causing a G1 arrest

Cc1cc([C@H](C)Nc2ccccc2)c2oc(N3CCOCC3)cc(=O)c2c1 [PIK-108]
Increase in PKB phosphorylation induced by siRNA to PTEN [4]: abrogated | Inhibition of PKB/Akt phosphorylation [4]: able to inhibit the phosphorylation of PKB/Akt | Inhibition of PKB/Akt and S6 phosphorylation [1, 7]: ineffective | Inhibition of S6 phosphorylation by immunofluorescence (phospho-S6; SKBr3 cells): only a minimal inhibition | Effect on cell number (breast cancer cell lines [5]; BT549 cells): did not exhibit these responses to cell number | Effect on cell number (breast cancer cell lines [5]; [8]): dose-dependent reduction in cell number | Effect on cell number (breast cancer cell lines [5]; [9]): broadly unaffected | Effects on DNA content (breast cancer cell lines [6]; 1 μM, 24, 48 and 72 h): Neither PI-103, TGX-286 or PIK-108 showed strong effects | G1 arrest (breast cancer cell lines [3]; [10]): G1 arrest was uniquely observed; also recorded: partial G1 arrest

Cc1ccc([N+](=O)[O-])cc1S(=O)(=O)N(C)/N=C/c1cnc2ccc(Br)cn12 [PIK-75]
Inhibition of S6 phosphorylation (phospho-S6 (Ser-235,236); [11]): still sensitive | Temporal inhibition of PKB/Akt and S6 phosphorylation ([1]; BT549 cells): transient inhibition | Inhibition of PKB/Akt and S6 phosphorylation [1, 7]: equipotent | Temporal inhibition of PKB/Akt and S6 phosphorylation ([1]; T47D, MCF10A, BT20 cells): sustained | S6 phosphorylation following treatment (phospho-S6): rapidly recovered to untreated levels | Duration of inhibition of S6 phosphorylation by immunofluorescence (phospho-S6; SKBr3 cells, 1 and 24 h): sustained | Inhibition of S6 phosphorylation by immunofluorescence (phospho-S6; SKBr3 cells): inhibit S6 phosphorylation | Effect on cell number (breast cancer cell lines [5]; Hs578t cells, 48 h of treatment): strongly inhibited cell number | Loss of cell number (breast cancer cell lines [5]; eight cell lines, 1 μM, 24, 48 and 72 h): greatest ability to induce loss of cell number | Sub-G1 population (breast cancer cell lines [6]; BT474 (rapid), MCF10A and MDA-MB-468 (delayed), 1 μM, 24, 48 and 72 h): induced a large sub-G1 population | DNA content (breast cancer cell lines [6]; MDA-MB-231 cells, 1 μM, 24, 48 and 72 h): strong accumulation of cells with a 4n DNA content | Sub-G1 population (less than 2n DNA content) (breast cancer cell lines [6]): induced a significant sub-G1 population

COC[C@H]1OC(=O)c2coc3c2[C@@]1(C)C1=C(C3=O)[C@@H]2CCC(=O)[C@@]2(C)C[C@H]1OC(C)=O [wortmannin]
Toxicity when administered systemically in vivo [2]: toxic when administered systemically in vivo
